pIC50: −log10 of the molar value. ≈ marks a conversion by molar mass, not a printed value. Calls of active or inactive are those of the source. No cut-off for these calls is given here.
Assays:
Staphylococcus aureus [1] = experiment: Antibacterial activity against Staphylococcus aureus ATCC 29213 after 24 hrs by micro dilution method; assay type: functional; conditions: ATCC 29213, 24 h
In short: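 Broth microdilution in Mueller Hinton broth. Inoculum from a 24 h culture in saline, set to 0.5 McFarland and diluted to a final 5 × 10^6 CFU mL-1. Two-fold serial dilutions, final 0.25–256 µg mL-1. Incubated 37 °C for 24 h and read visually. MIC is the lowest concentration with no turbidity.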

Staphylococcus aureus [2] = experiment: Antibacterial activity against methicillin-resistant Staphylococcus aureus 15187 after 24 hrs by micro dilution method; assay type: functional; conditions: Staphylococcus aureus, 15187, 24 h
In short: (§1)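 Broth microdilution in Mueller Hinton broth, two-fold serial dilutions, final 0.25 to 256 µg mL-1. Inoculum from 24 h culture in saline, set to 0.5 McFarland, diluted to a final 5 × 10^6 CFU mL-1. Plates held at 37 °C for 24 h and read by eye. MIC is the lowest concentration with no turbidity.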

Enterococcus [3] = experiment: Antibacterial activity against vancomycin-resistant Enterococcus after 24 hrs by micro dilution method; assay type: functional; in short: as §1
Staphylococcus aureus [4] = experiment: Antibacterial activity against Staphylococcus aureus ATCC 29213 treated for 24 hrs followed by compound treated at 2 to 16 times MIC measured after 24 hrs by micro dilution method; assay type: functional; conditions: ATCC 29213, 24 h
Staphylococcus aureus [5] = experiment: Antibacterial activity against methicillin-resistant Staphylococcus aureus 15187 treated for 24 hrs followed by compound treated at 2 to 16 times MIC measured after 24 hrs by micro dilution method; assay type: functional; conditions: Staphylococcus aureus, 15187, 24 h
In short: (§2)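 MBC taken from the same 24 h microdilution plates (Mueller Hinton broth, final inoculum 5 × 10^6 CFU mL-1, 37 °C). […] Spots were incubated 24 h and colonies counted. MBC is the lowest concentration giving a 3 log drop from the starting inoculum.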

Enterococcus [6] = experiment: Antibacterial activity against vancomycin-resistant Enterococcus treated for 24 hrs followed by compound treated at 2 to 16 times MIC measured after 24 hrs by micro dilution method; assay type: functional; in short: as §2
Candida albicans = experiment: Antifungal activity against Candida albicans ATCC 90028; assay type: functional
Aspergillus fumigatus = experiment: Antifungal activity against Aspergillus fumigatus LSI-II; assay type: functional
HL-60 [7] = experiment: Antiproliferative activity against human HL60 cells after 48 hrs by sulforhodamine B assay; assay type: functional, cell-based; conditions: HL-60, 48 h
In short: (§3)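 Sulforhodamine B assay following NCI guidelines. Log-phase cells seeded at 10^4 cells/well and allowed to attach for 24 h at 37 °C, 5% CO2. Exposed 48 h to 1:10 serial dilutions, four replicate wells per condition. Fixed with 50% cold TCA for 1 h at 4 °C, stained, dye dissolved in tris buffer, OD read at 540 nm. Blank-subtracted growth expressed relative to untreated (100%) and reported as IC50.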

PC-3 = experiment: Antiproliferative activity against human PC3 cells after 48 hrs by sulforhodamine B assay; assay type: functional, cell-based; conditions: PC-3, 48 h; in short: as §3
MOLT-4 = experiment: Antiproliferative activity against human MOLT4 cells after 48 hrs by sulforhodamine B assay; assay type: functional, cell-based; conditions: MOLT-4, 48 h; in short: as §3
HL-60 [8] = experiment: Induction of apoptosis in human HL60 cells assessed as DNA discrete ladder pattern formation at 5 to 30 uM after 24 hrs using ethidium bromide staining by agarose gel electrophoresis analysis; assay type: functional, cell-based
HL-60 [9] = experiment: Cell cycle arrest in human HL60 cells assessed as accumulation at sub-G1 phase after 24 hrs using propidium iodide staining by flow cytometry; assay type: functional, cell-based
In short: (§4)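 Cell-cycle (sub-G1) profiling of HL-60 cells at 1 × 10^6 per well, treated 24 h at 1, 10, 30 or 100 µM. Washed in ice-cold PBS, fixed in 70% ethanol at -20 °C for 30 min. Treated with RNase A (0.1 mg/mL) at 37 °C for 30 min, then propidium iodide (50 µg/mL) for 30 min on ice in the dark. Read with doublet discrimination and 488 nm excitation.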

HL-60 [10] = experiment: Cell cycle arrest in human HL60 cells assessed as accumulation at sub-G1 phase at 1 uM after 24 hrs using propidium iodide staining by flow cytometry; assay type: functional; in short: as §4
HL-60 [11] = experiment: Cell cycle arrest in human HL60 cells assessed as accumulation at sub-G1 phase at 10 uM after 24 hrs using propidium iodide staining by flow cytometry; assay type: functional
In short: (§5)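 Time-course sub-G1 analysis of HL-60 cells exposed to 10 µM and sampled at 0, 6, 9, 18 and 24 h. Ethanol fixation, RNase A and propidium iodide staining as for the dose series, then flow cytometric DNA content at 488 nm excitation.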

HL-60 [12] = experiment: Cell cycle arrest in human HL60 cells assessed as accumulation at sub-G1 phase at 30 uM after 24 hrs using propidium iodide staining by flow cytometry; assay type: functional; in short: as §4
HL-60 [13] = experiment: Cell cycle arrest in human HL60 cells assessed as accumulation at sub-G1 phase at 100 uM after 24 hrs using propidium iodide staining by flow cytometry; assay type: functional; in short: as §4
HL-60 [14] = experiment: Cell cycle arrest in human HL60 cells assessed as accumulation at sub-G1 phase at 10 uM after 3 hrs using propidium iodide staining by flow cytometry; assay type: functional
HL-60 [15] = experiment: Cell cycle arrest in human HL60 cells assessed as accumulation at sub-G1 phase at 10 uM after 6 hrs using propidium iodide staining by flow cytometry; assay type: functional; in short: as §5
HL-60 [16] = experiment: Cell cycle arrest in human HL60 cells assessed as accumulation at sub-G1 phase at 10 uM after 9 hrs using propidium iodide staining by flow cytometry; assay type: functional; in short: as §5
HL-60 [17] = experiment: Cell cycle arrest in human HL60 cells assessed as accumulation at sub-G1 phase at 10 uM after 18 hrs using propidium iodide staining by flow cytometry; assay type: functional; in short: as §5

| Structure (SMILES) | MIC (Staphylococcus aureus [1]) [µg/mL] | MIC (Staphylococcus aureus [2]) [µg/mL] | MIC (Enterococcus [3]) [µg/mL] | MBC (Staphylococcus aureus [4]) [µg/mL] | MBC (Staphylococcus aureus [5]) [µg/mL] | MBC (Enterococcus [6]) [µg/mL] | MIC (Candida albicans) | MIC (Aspergillus fumigatus) | pIC50 (HL-60 [7]) | pIC50 (PC-3) | pIC50 (MOLT-4) | further results |
| --- | --- | --- | --- | --- | --- | --- | --- | --- | --- | --- | --- | --- |
| CCCCc1cc(Cl)c(O)c(-c2cc(CCCC)cc(Cl)c2O)c1 | 8 (≈ 21.8 µM) | 8 (≈ 21.8 µM) | 8 (≈ 21.8 µM) | 8 (≈ 21.8 µM) | 8 (≈ 21.8 µM) | 16 (≈ 43.6 µM) | inactive | inactive | 4.05 | < 4.00 | < 4.00 | – |
| O=c1[nH]cc(F)c(=O)[nH]1 [FLUOROURACIL] | – | – | – | – | – | – | – | – | 3.58 | 5.68 | 5.49 | – |
| CCCCc1cc(Br)c(O)c(-c2cc(CCCC)cc(Br)c2O)c1 | 8 (≈ 17.5 µM) | 8 (≈ 17.5 µM) | 8 (≈ 17.5 µM) | 8 (≈ 17.5 µM) | 8 (≈ 17.5 µM) | 16 (≈ 35.1 µM) | inactive | inactive | < 4.00 | < 4.00 | < 4.00 | – |
| C=CCc1cc(OC)c(O)c(-c2cc(CC=C)cc(OC)c2O)c1 | > 256 | > 256 | > 256 | > 256 | > 256 | > 256 | 64 µg/mL (≈ 196 µM) | 32 µg/mL (≈ 98 µM) | < 4.00 | < 4.00 | < 4.00 | – |
| CCCCc1cc(I)c(O)c(-c2cc(CCCC)cc(I)c2O)c1 | 4 (≈ 7.27 µM) | 4 (≈ 7.27 µM) | 4 (≈ 7.27 µM) | 4 (≈ 7.27 µM) | 4 (≈ 7.27 µM) | 8 (≈ 14.5 µM) | inactive | inactive | 5.70 | 5.70 | 5.00 | Activity (HL-60 [8]): Active; Activity (HL-60 [9]): Dose-dependent effect; Activity (HL-60 [10]): 12%; Activity (HL-60 [11]): 52%; Activity (HL-60 [12]): 67%; Activity (HL-60 [13]): 78%; Activity (HL-60 [14]): 14%; Activity (HL-60 [15]): 21%; Activity (HL-60 [16]): 33%; Activity (HL-60 [17]): 44% |
| CC[C@H]1OC(=O)[C@H](C)[C@@H](O[C@H]2C[C@@](C)(OC)[C@@H](O)[C@H](C)O2)[C@H](C)[C@@H](O[C@@H]2O[C@H](C)C[C@H](N(C)C)[C@H]2O)[C@](C)(O)C[C@@H](C)C(=O)[C@H](C)[C@@H](O)[C@]1(C)O [ERYTHROMYCIN] | 0.5 (≈ 0.681 µM) | 64 (≈ 87.2 µM) | 64 (≈ 87.2 µM) | 1 (≈ 1.36 µM) | 64 (≈ 87.2 µM) | 64 (≈ 87.2 µM) | – | – | – | – | – | – |
| CCCc1ccc(O)c(-c2cc(CCC)cc(Cl)c2O)c1 | > 256 | > 256 | > 256 | > 256 | > 256 | > 256 | inactive | inactive | 4.07 | < 4.00 | < 4.00 | – |
| CCCc1ccc(O)c(-c2cc(CCC)cc(Br)c2O)c1 | 8 (≈ 22.9 µM) | 16 (≈ 45.8 µM) | 16 (≈ 45.8 µM) | 8 (≈ 22.9 µM) | 16 (≈ 45.8 µM) | 32 (≈ 91.6 µM) | inactive | inactive | < 4.00 | < 4.00 | < 4.00 | – |
| CCCc1cc(Cl)c(O)c(-c2cc(CCC)cc(Cl)c2O)c1 | 4 (≈ 11.8 µM) | 4 (≈ 11.8 µM) | 8 (≈ 23.6 µM) | 4 (≈ 11.8 µM) | 4 (≈ 11.8 µM) | 8 (≈ 23.6 µM) | inactive | inactive | < 4.00 | < 4.00 | < 4.00 | – |
